Measurements of several laboratories.
Protocols differ between the studies behind these lines.
ELANE: Neutrophil elastase (ELANE, Homo sapiens, UniProt P08246)
MCU: Calcium uniporter protein, mitochondrial (MCU, Homo sapiens, UniProt Q8NE86)

SMILES | target | assay | conditions | IC50
CC(=O)Oc1ccc(-c2coc3c4c(c(CC=C(C)C)c(OC(C)=O)c3c2=O)OC(C)(C)C=C4)cc1OC(C)=O | Serine/threonine-protein kinase mTOR (MTOR, Homo sapiens, UniProt P42345) | enzyme activity, inhibitor, ELISA |  | 6200 nM
COc1cc(Nc2ncc(F)c(Nc3ccc4c(n3)NC(=O)C(C)(C)O4)n2)cc(OC)c1OC | Adenosine receptor A3 (ADORA3, Homo sapiens, UniProt P0DMS8) | cell-free assay, inhibitor |  | 20 nM
COc1ccc(C(=O)O)cc1S(=O)(=O)Nc1ccc(C(F)(F)F)cc1N1CCCCC1 | Endoplasmic reticulum aminopeptidase 2 (ERAP2, Homo sapiens, UniProt Q6P179, K392N) | enzyme activity, inhibitor, fluorescence |  | 27000 nM
CC(C)C[C@H](NC(=O)[C@H](Cc1ccccc1)NC(=O)c1cnccn1)B(O)O | ELANE | enzyme activity, inhibitor |  | > 33000 nM
C[C@H](N)Cn1ncc2ccc3c(c21)CCCO3 | D(2) dopamine receptor (DRD2, Homo sapiens, UniProt P14416) | ligand displacement, radioligand |  | > 100000 nM
N#Cc1nn(C(=O)C2CCCC2)c2ncccc12 | ELANE | enzyme activity, inhibitor, fluorescence |  | 160 nM
CC(C)C[C@H](NC(=O)[C@H](Cc1ccccc1)NC(=O)[C@H](Cc1ccc(O)cc1)NC(=O)CNC(=O)[C@H](CCCCN)NC(=O)[C@H](CO)NC(=O)[C@H](CCC(N)=O)NC(=O)CNC(=O)[C@@H](NC(=O)[C@H](CO)NC(=O)[C@@H]1CCCN1C(=O)[C@H](CO)NC(=O)[C@H](CCC(N)=O)NC(=O)[C@H](Cc1ccc(O)cc1)NC(=O)[C@H](CCC(=O)O)NC(=O)[C@H](C)NC(=O)[C@H](CCCCN)NC(=O)[C@@H](N)Cc1ccccc1)C(C)C)C(=O)N[C@@H](Cc1ccccc1)C(=O)N[C@@H](CCCNC(=N)N)C(=O)N1CCC[C@H]1C(=O)N[C@@H](CCCNC(=N)N)C(=O)N[C@@H](CC(N)=O)C(N)=O | Neuromedin-U receptor 2 (Mus musculus, UniProt Q8BZ39) | ligand displacement, radioligand |  | 0.0302 nM
Cl.Cl.N.N.N.N.N.N.N.N.[N-3].[Ru+4].[Ru+4] | MCU | transporter uptake, inhibitor |  | 2.2 nM
N#CC(C#N)=Cc1cc(C(=O)CCl)c[nH]1 | Epidermal growth factor receptor (EGFR, Homo sapiens, UniProt P00533) | enzyme activity, inhibitor, mobility shift |  | 13000 nM
NCCN.NCCN.NCCN.[Co+3] | MCU | transporter uptake, inhibitor |  | 76 nM
CN[C@@H]1C[C@H]2O[C@@](C)([C@@H]1OC)n1c3ccccc3c3c4c(c5c6ccccc6n2c5c31)C(=O)NC4 | Serine/threonine-protein kinase LMTK3 (LMTK3, Homo sapiens, UniProt Q96Q04) | enzyme activity, inhibitor, TR-FRET |  | 0.0045 nM
O=C(O)c1c(Cl)c(Cl)c(Cl)c(Cl)c1-c1c2cc(I)c(=O)c(I)c-2oc2c(I)c(O)c(I)cc12 | Delta-aminolevulinic acid dehydratase (Homo sapiens, UniProt P13716, C162A/K59N) | enzyme activity, inhibitor, absorbance | pH 8 | 6900 nM
